Among the data in ChEMBL document CHEMBL1144108, “Annocherin and (2,4)-cis- and trans-annocherinones, monotetrahydrofuran Annonaceous acetogenins with a C-7 carbonyl group from Annona cherimolia seeds” (J Nat Prod, 1999) are LC50, EC50 and Selectivity ratio values, retold here.

Converted amounts (≈) assume the structure as drawn.

Data set [1] in a line: Toxicity to brine shrimp larvae. The class given is organism-based. The note with it: artemia salina, in vivo.
The subject of another data set is A549. As to the kind of experiment: Cytotoxicity against human A549 cells after 7 days by MTT assay. The data set is classed as functional. The note with it: A549, 168 h, read-out: ED50 (the source's name). In a few lines:
(§1)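 Seven-day in vitro MTT cytotoxicity assay run at the Purdue Cancer Center Cell Culture Laboratory to standard protocols. Lines: A-549 lung carcinoma, MCF-7 breast carcinoma, HT-29 colon adenocarcinoma, A-498 kidney carcinoma, PC-3 prostate adenocarcinoma, MIA PaCa-2 pancreatic carcinoma. Adriamycin served as positive control.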

A further data set deals with MCF7. In words: Cytotoxicity against human MCF7 cells after 7 days by MTT assay. The data set is classed as functional. The note with it: MCF7, 168 h, read-out: ED50 (the source's name). The method in brief: as §1
The subject of a further data set is HT-29. As to the kind of experiment: Cytotoxicity against human HT-29 cells after 7 days by MTT assay. The settings on record: HT-29, 168 h, read-out: ED50 (the source's name). The class given is functional. In a few lines:
as §1
(Tetrazolium dyes change colour on reduction, which living cells bring about.)

The test system of data set [2] is A498. In words: Cytotoxicity against human A-498 cells after 7 days by MTT assay. The class given is functional. The note with it: A498, 168 h, read-out: ED50 (the source's name). In a few lines: as §1
Another data set concerns PC-3. In words: Cytotoxicity against human PC-3 cells after 7 days by MTT assay. The data set is classed as functional. The note with it: PC-3, 168 h, read-out: ED50 (the source's name). The method in brief: as §1
Data set [3] concerns MIA PaCa-2. As to the kind of experiment: Cytotoxicity against human MIA PaCa2 cells after 7 days by MTT assay. The class given is functional. The note with it: MIA PaCa-2, 168 h, read-out: ED50 (the source's name). The method in brief:
as §1

In data set [4] the test system is A498. As to the kind of experiment: Selectivity for human A498 cells over human HT29 cells. The data set is classed as functional.
Data set [5] relates to MIA PaCa-2. In words: Selectivity for human A498 cells over human MIA PaCa2 cells. The data set is classed as functional.

The compound `CCCCCCCCCCCC[C@H](O)[C@@H]1CC[C@@H]([C@@H](O)CCCCCCCC(O)CC[C@@H](O)CC2=C[C@H](C)OC2=O)O1` (some centres undefined) registered a 50% lethal concentration (LC50) in data set [1] of 0.0125 µg/mL (≈ 0.0209 µM). The EC50 in the data set with A549 was determined as 1.63 µg/mL (≈ 2.73 µM); with MCF7, 0.011 µg/mL (≈ 0.0184 µM); in the data set with HT-29, 0.001 µg/mL (≈ 0.00168 µM); in the data set with A498 [2] it was 2.96 µg/mL (≈ 4.96 µM); with PC-3 it was 1.32 µg/mL (≈ 2.21 µM); in the data set on MIA PaCa-2 [3], 0.001 µg/mL (≈ 0.00168 µM). Besides, the Selectivity ratio in the data set with A498 [4] and in the data set on MIA PaCa-2 [5] was 1000 throughout.
`CCCCCCCCCCCC[C@H](O)[C@@H]1CC[C@@H]([C@@H](O)CCCCCCCC(=O)CC[C@@H](O)CC2=C[C@H](C)OC2=O)O1` [ANNOCHERIN] registered an LC50 in data set [1] of 0.137 µg/mL (≈ 0.23 µM). The EC50 stood at 1.67 µg/mL (≈ 2.81 µM) in the data set on A549; 0.308 µg/mL (≈ 0.518 µM) in the data set on MCF7; 3.54 µg/mL (≈ 5.95 µM) with HT-29; 0.022 µg/mL (≈ 0.037 µM) in the data set on A498 [2]; 0.862 µg/mL (≈ 1.45 µM) in the data set with PC-3; 2.88 µg/mL (≈ 4.84 µM) in the data set on MIA PaCa-2 [3]. The Selectivity ratio was found to be 161 with A498 [4] and 131 in the data set with MIA PaCa-2 [5].
Take `COc1cccc2c1C(=O)c1c(O)c3c(c(O)c1C2=O)C[C@@](O)(C(=O)CO)C[C@@H]3O[C@H]1C[C@H](N)[C@H](O)[C@H](C)O1` [DOXORUBICIN]: the EC50 in the data set on A549 worked out at 0.0043 µg/mL (≈ 0.00791 µM); with MCF7, 0.129 µg/mL (≈ 0.237 µM); in the data set on HT-29 it was 0.0168 µg/mL (≈ 0.0309 µM); in the data set with A498 [2] it was 0.0156 µg/mL (≈ 0.0287 µM); in the data set with PC-3 it was 0.0499 µg/mL (≈ 0.0918 µM); in the data set on MIA PaCa-2 [3], 0.00101 µg/mL (≈ 0.00186 µM).

One may read the LC50 as the concentration lethal to half of the exposed cells or organisms.
